Consider 16 compounds from ChEMBL document CHEMBL3813684, “A Prospective Virtual Screening Study: Enriching Hit Rates and Designing Focus Libraries To Find Inhibitors of PI3Kδ and PI3Kγ” (J Med Chem, 2016).

Each structure is given as a SMILES string.

The target in one experiment is Phosphatidylinositol 4,5-bisphosphate 3-kinase catalytic subunit gamma isoform (Homo sapiens, UniProt P48736). In words: Inhibition of human PI3Kgamma using PIP2 as substrate by HTRF assay in presence of biotin-PIP3. The essentials: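 HTRF enzyme assay: PI3Kγ added to mix of ATP, MgCl2 and PIP2 substrate (apparent Km 200 µM ATP, 15 µM PIP2). PIP3 product read by displacement of biotin-PIP3 from Eu-anti-GST antibody/GST-GRP1 PH domain/biotin-PIP3/streptavidin-APC complex. Primary screen at 10 µM, hits >2 SD from mean; confirmation in triplicate at 10 µM; dose response as pIC50.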
Chain of Phosphatidylinositol 4,5-bisphosphate 3-kinase catalytic subunit gamma isoform (P48736 whole entry, the tested form may be a part, canonical isoform): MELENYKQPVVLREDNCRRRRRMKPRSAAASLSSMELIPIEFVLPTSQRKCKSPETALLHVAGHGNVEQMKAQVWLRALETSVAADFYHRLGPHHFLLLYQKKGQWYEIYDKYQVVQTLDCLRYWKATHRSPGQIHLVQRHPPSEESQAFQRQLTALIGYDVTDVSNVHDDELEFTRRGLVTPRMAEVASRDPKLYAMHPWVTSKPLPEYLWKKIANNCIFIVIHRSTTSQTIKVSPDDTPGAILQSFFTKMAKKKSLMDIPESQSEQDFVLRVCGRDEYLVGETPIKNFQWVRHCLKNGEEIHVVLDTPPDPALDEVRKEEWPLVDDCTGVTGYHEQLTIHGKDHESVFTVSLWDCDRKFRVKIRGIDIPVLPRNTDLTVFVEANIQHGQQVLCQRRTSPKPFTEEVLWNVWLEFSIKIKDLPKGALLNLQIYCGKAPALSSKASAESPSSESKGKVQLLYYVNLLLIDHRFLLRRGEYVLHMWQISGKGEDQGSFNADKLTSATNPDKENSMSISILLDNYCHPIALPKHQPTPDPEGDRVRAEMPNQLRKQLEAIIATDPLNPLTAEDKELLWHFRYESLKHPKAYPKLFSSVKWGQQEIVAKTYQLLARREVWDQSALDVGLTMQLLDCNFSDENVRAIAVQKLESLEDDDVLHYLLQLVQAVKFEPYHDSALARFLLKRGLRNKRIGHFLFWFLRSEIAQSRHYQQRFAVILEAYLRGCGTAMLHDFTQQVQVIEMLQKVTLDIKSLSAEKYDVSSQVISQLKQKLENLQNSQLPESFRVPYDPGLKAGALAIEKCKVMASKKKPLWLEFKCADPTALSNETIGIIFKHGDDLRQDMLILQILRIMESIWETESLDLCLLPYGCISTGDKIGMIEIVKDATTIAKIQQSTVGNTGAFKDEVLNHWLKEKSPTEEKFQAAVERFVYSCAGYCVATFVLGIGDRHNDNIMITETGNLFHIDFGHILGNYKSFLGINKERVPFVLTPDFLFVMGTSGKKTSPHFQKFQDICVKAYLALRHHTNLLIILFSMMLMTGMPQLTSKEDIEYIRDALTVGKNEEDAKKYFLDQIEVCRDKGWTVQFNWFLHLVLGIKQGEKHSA
On the technique in general: Time-resolved FRET reads energy transfer from a long-lived donor to a nearby acceptor.
As a reminder, the IC50 is the concentration that gives 50% inhibition. On to `COc1cc(-c2cnn3ccc(Nc4ccc(C(C)C)cc4)nc23)ccc1O`, for which the IC50 was 2.4 µM. As to `FC(F)(F)c1cc(Nc2nc3ccccc3s2)cc(C(F)(F)F)c1`, the IC50 was 5.5 µM. Turning to `COc1cc(Nc2ccn3ncc(-c4cccc(C(N)=O)c4)c3n2)cc(OC)c1OC`, the IC50 was 6.17 µM. On the same count and under the same terms, then `COc1cc(-c2cnc3ccc(NCc4ccco4)nn23)ccc1O`, with 6.92 µM; and `COc1cncc(-c2cnn3ccc(NC4CCC(O)CC4)nc23)c1` (stereo unspecified), with 5.75 µM.

The next experiment deals with PI3-kinase p110-delta/p85-alpha (Homo sapiens, UniProt O00329). Kind of experiment: Inhibition of human full length recombinant His-tagged PIK3CD/PIK3R1 expressed in baculovirus expression system after 60 mins by LanthaScreen Eu binding assay in presence of kinase tracer 314. The gist of the method: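 Binding displacement in 50 mM HEPES pH 7.5, 10 mM MgCl2, 1 mM EGTA, 0.01% Brij-35. Enzyme 0.5 nM with Eu-anti-GST antibody 2 nM added to pre-spotted compound, then tracer 314 10 nM (all final). Controls omit enzyme. 60 min at room temperature; TR-FRET read at excitation 320 nm, emission 615/665 nm. Results as pIC50.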
Chain of PI3-kinase p110-delta/p85-alpha (P27986 whole entry): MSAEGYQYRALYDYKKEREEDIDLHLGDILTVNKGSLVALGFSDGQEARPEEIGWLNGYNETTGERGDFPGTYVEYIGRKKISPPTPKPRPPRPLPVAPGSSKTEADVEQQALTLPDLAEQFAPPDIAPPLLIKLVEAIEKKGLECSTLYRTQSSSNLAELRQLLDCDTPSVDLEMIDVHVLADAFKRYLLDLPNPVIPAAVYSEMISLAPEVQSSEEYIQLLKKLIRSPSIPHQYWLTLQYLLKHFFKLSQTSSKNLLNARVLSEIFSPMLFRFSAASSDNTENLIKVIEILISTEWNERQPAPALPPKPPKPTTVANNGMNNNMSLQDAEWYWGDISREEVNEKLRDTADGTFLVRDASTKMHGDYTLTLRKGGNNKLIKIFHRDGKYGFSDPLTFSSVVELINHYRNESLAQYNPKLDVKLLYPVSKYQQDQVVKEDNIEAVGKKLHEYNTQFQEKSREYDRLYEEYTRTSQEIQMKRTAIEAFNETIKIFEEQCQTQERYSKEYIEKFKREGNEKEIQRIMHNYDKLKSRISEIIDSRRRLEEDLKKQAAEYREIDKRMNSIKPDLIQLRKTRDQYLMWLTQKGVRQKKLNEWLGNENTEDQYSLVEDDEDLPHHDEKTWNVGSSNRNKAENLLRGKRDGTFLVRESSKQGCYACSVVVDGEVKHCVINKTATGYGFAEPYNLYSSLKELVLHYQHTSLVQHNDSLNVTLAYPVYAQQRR
Chain of PI3-kinase p110-delta/p85-alpha (O00329 whole entry): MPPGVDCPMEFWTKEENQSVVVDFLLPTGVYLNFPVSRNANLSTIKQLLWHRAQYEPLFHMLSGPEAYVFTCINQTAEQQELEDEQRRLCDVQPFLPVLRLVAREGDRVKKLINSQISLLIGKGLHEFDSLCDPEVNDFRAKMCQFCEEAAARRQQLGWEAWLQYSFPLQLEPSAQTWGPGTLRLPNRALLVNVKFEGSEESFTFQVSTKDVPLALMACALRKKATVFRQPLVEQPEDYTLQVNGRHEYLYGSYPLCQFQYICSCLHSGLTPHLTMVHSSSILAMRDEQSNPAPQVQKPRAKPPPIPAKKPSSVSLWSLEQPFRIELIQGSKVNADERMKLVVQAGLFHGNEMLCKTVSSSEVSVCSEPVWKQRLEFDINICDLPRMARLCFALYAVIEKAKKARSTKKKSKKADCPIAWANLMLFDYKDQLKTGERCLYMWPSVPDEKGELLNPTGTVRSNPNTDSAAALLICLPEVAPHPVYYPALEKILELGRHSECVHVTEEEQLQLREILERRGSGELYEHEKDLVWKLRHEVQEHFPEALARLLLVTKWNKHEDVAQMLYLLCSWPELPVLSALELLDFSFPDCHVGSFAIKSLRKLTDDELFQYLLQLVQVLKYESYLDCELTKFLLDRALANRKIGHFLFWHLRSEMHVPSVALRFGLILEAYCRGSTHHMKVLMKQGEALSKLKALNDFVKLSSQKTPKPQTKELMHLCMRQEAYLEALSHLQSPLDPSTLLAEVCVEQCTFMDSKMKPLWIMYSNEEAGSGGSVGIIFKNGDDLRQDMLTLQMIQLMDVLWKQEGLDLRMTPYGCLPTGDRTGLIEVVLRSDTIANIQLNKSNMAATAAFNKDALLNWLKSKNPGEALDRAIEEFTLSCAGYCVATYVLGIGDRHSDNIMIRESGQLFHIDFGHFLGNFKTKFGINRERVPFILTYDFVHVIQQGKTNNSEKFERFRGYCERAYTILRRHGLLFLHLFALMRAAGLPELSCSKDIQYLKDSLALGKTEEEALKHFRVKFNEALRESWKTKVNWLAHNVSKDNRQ
`CN(Cc1ccccc1)c1ncnc2ccc(Br)cc12`: the IC50 is 6.92 µM. In the case of `Cc1nc2ccc(Cl)cn2c1-c1ccnc(N)n1`, the IC50 is 2.57 µM. As to `Cn1ccc2cc(-c3cnc4cnc(-c5cccc(C(N)=O)c5)cn34)ccc21`, the IC50 is 0.427 µM. Same read-out and setting: under `O=C(C1CC=CCC1)N1CCCC(c2n[nH]c3ncccc23)C1` (stereo unspecified) stands 8.51 µM; under `c1ccc(CSc2nc(N3CCOCC3)c3sccc3n2)cc1`, 3.8 µM. On the same count and under the same terms, under `c1cncc(CCNc2ccc3ncc(-c4cc5ccccc5s4)n3n2)c1` stands 6.46 µM; under `NC(=O)c1nc(-c2ccc3ncccc3c2)nc2c1[nH]c(=O)n2CCc1ccccc1`, 2.45 µM. Still for that read-out and setting: then `Clc1ccc2ncnc(NCCCc3ccccc3)c2c1`, with 3.16 µM; and `Clc1ccc2ncnc(NCCOc3ccccc3)c2c1`, with 5.5 µM. In the case of `CN1CCC(NCc2ccc(Nc3ncc4cnn([C@H]5C[C@@H]6CC[C@H]5C6)c4n3)cc2)CC1`, the IC50 is 0.339 µM.

For `Cc1nn(-c2ccccc2)c2c1-c1nc(N)ncc1CC2`, the IC50 is 8.13 µM.
